# In ChEMBL document CHEMBL2150923, “Synthesis and biological evaluation of 2,3-diarylimidazo[1,2-a]pyridines as antileishmanial agents” (Eur J Med Chem, 2012):
# Activity calls are given as the source filed them. No cut-off for these calls is given here.
# What was measured:
# [1] = Selectivity index, ratio of IC50 for human HeLa cells to IC50 for promastigote form of Leishmania major MHOM/IL/81/BNI; format: toxicity, cell-based; details: read-out: Ratio IC50
# Leishmania major [2] = assay: Antileishmanial activity against promastigote form of Leishmania major MHOM/IL/81/BNI after 96 hrs by resazurin-based spectrofluorimetric method; format: functional, organism-based
# How it was run: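 Promastigotes were maintained in Schneider's medium + 13% heat-inactivated FBS at 26 °C. They were seeded at 10^6/mL and exposed to compound for 96 h at 26 °C; DMSO was at most 1% final. Resazurin was added 4 h before reading, with fluorescence at ex 550/em 590 nm. IC50 values are means of at least three determinations.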
# HeLa = assay: Cytotoxicity against human HeLa cells after 96 hrs by resazurin-based spectrofluorimetric method; format: cell-based
# How it was run: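 HeLa cells in RPMI 1640 + 10% serum were seeded at 10^5/mL and incubated 24 h at 37 °C, 5% CO2. Compound dilutions were then added in duplicate, with DMSO at most 1% final. After 96 h, resazurin was added; after a further 3 h at 37 °C, fluorescence was read at ex 550/em 590 nm.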
# [3] = Inhibition of Leishmania major recombinant His-tagged CK1.2 using RRKHAAIGpSAYSITA as substrate and [32gammaP]ATP after 30 mins by scintillation counting
# How it was run: (§1)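 Kinase reactions at 30 °C for 30 min with 15 µM [γ-33P]ATP and 25 µM CKS peptide, in buffer A (Mops pH 7.2, EGTA, MgCl2, DTT, vanadate). Porcine-brain CK1δ/ε was run in three-fold diluted buffer A. LmCK1.2 was His-tagged, expressed in E. coli and cobalt-purified. Reactions were spotted on P81 paper, washed in 1% phosphoric acid, and counted by scintillation. After blank subtraction, activity is expressed as % of the uninhibited maximum, with DMSO controls.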
# [4] = Inhibition of pig brain CK1delta/epsilon using RRKHAAIGpSAYSITA as substrate and [32gammaP]ATP after 30 mins by scintillation counting; design: species or system Sus scrofa; how it was run: as §1
# [5] = Methanol-buffer partition coefficient, log D of the compound by RP-HPLC analysis at pH 4.5; format: physicochemical
# How it was run: (§2)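 Log D was determined by RP-HPLC on a C18 column with methanol and aqueous buffer: 0.01 M acetic acid for pH 4.5, and 0.01 M ammonium acetate for […]. Dead time was taken from thiourea. Extrapolated log kw was calibrated against 30 OECD reference substances, and log D read by interpolation for each pH.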
# [6] = Methanol-buffer partition coefficient, log D of the compound by RP-HPLC analysis at pH 7.5; format: physicochemical; how it was run: as §2
# Leishmania major [7] = assay: Antileishmanial activity against amastigote form of Leishmania major MHOM/IL/81/BNI infected in Balb/c mouse peritoneal macrophages assessed as inhibition of intracellular amastigote burden at 10 uM […] by May-Grunwald-Geimsa staining; format: functional
# How it was run: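 Peritoneal macrophages from Balb/c mice at 1.5×10^5 cells/mL in RPMI 1640 + 15% FBS on glass slides, allowed to attach for 24 h (37 °C, 5% CO2). They were then infected with stationary-phase promastigotes (1.5×10^5/mL) for 24 h, washed, and exposed to 10 µM compound. Medium plus drug was renewed at 48 h. After 2 more days, cells were methanol-fixed, Giemsa-stained, and amastigotes counted per 100 macrophages in duplicate wells.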
# Leishmania major [8] = assay: Inhibition of Leishmania major PKC
# Leishmania major [9] = assay: Antileishmanial activity against amastigote form of Leishmania major MHOM/IL/81/BNI infected in Balb/c mouse peritoneal macrophages assessed as inhibition of intracellular amastigote burden at 1 uM after 48 hrs by May-Grunwald-Geimsa staining; format: functional
IC50 [3] [µM],IC50 [4] [µM],chromatographic logD [5],chromatographic logD [6],inhibition (Leishmania major [8]),Compound,selectivity ratio [1],IC50 (Leishmania major [2]) [µM],IC50 (HeLa) [µM],inhibition at 10 µM (Leishmania major [7]) [%],inhibition at 1 µM (Leishmania major [9]) [%]
–,–,–,–,–,c1ccc(-c2nc3ccccn3c2-c2cccnc2)cc1,0.18,22.5,4,–,–
–,–,–,–,–,O=[N+]([O-])c1cccc(-c2c(-c3ccc(F)cc3)nc3ccccn23)c1,–,> 100,–,–,–
–,–,–,–,–,Oc1ccc(-c2c(-c3ccccc3)nc3ccccn23)cc1,0.4,40,16,–,–
> 10,> 10,2.61,5.13,–,Cc1ccc(-c2c(-c3ccccc3)nc3ccccn23)cc1,1,4,4,96,–
–,–,–,–,–,Fc1ccc(-c2nc3ccccn3c2-c2cccnc2)cc1,2.27,38.3,87,–,–
> 10,> 10,3.91,5.25,–,Clc1cccc(-c2nc3ccccn3c2-c2ccccc2)c1,1.14,4.4,5,94,–
–,–,–,–,–,CC(=O)Oc1ccc(-c2c(-c3ccccc3)nc3ccccn23)cc1,2.5,16,40,–,–
> 10,> 10,2.15,4.5,–,c1ccc(-c2nc3ccccn3c2-c2ccccc2)cc1,1.38,22.5,31,84,–
–,–,–,–,–,COc1ccccc1-c1nc2ccccn2c1-c1ccccc1,1.32,18.2,24,–,–
1.2,0.63,2.31,4.58,–,COc1ccc(-c2c(-c3ccccc3)nc3ccccn23)cc1,1.92,7.2,14,71,–
–,–,–,–,–,Fc1ccccc1-c1nc2ccccn2c1-c1cccnc1,0.83,34.8,29,–,–
–,–,–,–,–,N#Cc1ccc(-c2c(-c3ccccc3)nc3ccccn23)cc1,–,> 100,–,–,–
> 10,> 10,4.04,5.9,inactive,CC(C)(C)C(=O)Oc1ccc(-c2c(-c3ccccc3)nc3ccccn23)cc1,5.43,7,38,95,–
> 10,> 10,5.58,6.1,inactive,Clc1cc(Cl)cc(-c2nc3ccccn3c2-c2ccccc2)c1,1.71,39,67,–,71
> 10,> 10,4.53,5.88,–,Clc1cc(Cl)cc(-c2c(-c3ccccc3)nc3ccccn23)c1,2.34,7.7,18,79,–
> 10,> 10,3.29,4.35,–,O=[N+]([O-])c1ccc(-c2c(-c3ccccc3)nc3ccccn23)cc1,5.51,4.9,27,68,–

IC50 [3] [µM],IC50 [4] [µM],chromatographic logD [5],chromatographic logD [6],inhibition (Leishmania major [8]),Compound,selectivity ratio [1],IC50 (Leishmania major [2]) [µM],IC50 (HeLa) [µM],inhibition at 10 µM (Leishmania major [7]) [%],inhibition at 1 µM (Leishmania major [9]) [%]
–,–,–,–,–,Clc1cc(Cl)cc(-c2nc3ccccn3c2-c2cccnc2)c1,0.89,31.4,28,–,–
–,–,–,–,–,NC(=O)c1ccc(-c2c(-c3ccccc3)nc3ccccn23)cc1,1,27,27,–,–
> 10,> 10,2.04,4.59,–,COc1ccc(-c2nc3ccccn3c2-c2ccccc2)cc1,1.8,26.6,48,85,–
–,–,–,–,–,Fc1ccccc1-c1nc2ccccn2c1-c1ccccc1,0.46,39,18,–,–
–,–,–,–,–,Fc1ccc(-c2nc3ccccn3c2-c2ccccc2)cc1,3.13,23,72,–,–
4,7.1,3.59,5.19,–,CCOC(=O)c1ccc(-c2c(-c3ccccc3)nc3ccccn23)cc1,0.96,5.2,5,18,–
–,–,–,–,–,COc1ccc(-c2nc3ccccn3c2-c2cccc([N+](=O)[O-])c2)cc1,2.14,14,30,–,–
0.3,0.25,2.03,2.87,–,c1ccc(-c2nc3ccccn3c2-c2ccncc2)cc1,3.85,6.5,25,32,–
–,–,–,–,–,O=C(O)c1ccc(-c2c(-c3ccccc3)nc3ccccn23)cc1,–,> 100,–,–,–
> 10,> 10,4.2,4.65,inactive,O=[N+]([O-])c1ccc(-c2nc3ccccn3c2-c2ccccc2)cc1,18.5,30,554,84,–
–,–,–,–,–,N=C(N)c1ccc(OCCCCCOc2ccc(C(=N)N)cc2)cc1 [PENTAMIDINE],3.13,4.8,15,99,–
–,–,–,–,–,c1ccc(-c2nc3ccccn3c2-c2cncnc2)cc1,–,> 100,–,–,–
> 10,> 10,4.26,5.46,inactive,CCOC(=O)c1ccc(-c2nc3ccccn3c2-c2ccccc2)cc1,8.65,40,346,86,–
–,–,–,–,–,Nc1ccc(-c2c(-c3ccccc3)nc3ccccn23)cc1,0.65,43,28.1,–,–
–,–,–,–,–,c1ccc(-c2nc3ccccn3c2-c2ccsc2)cc1,2.45,14.3,35,–,–
